Assay results as given in ChEMBL document CHEMBL4392863, “Spongian Diterpenes Including One with a Rearranged Skeleton from the Marine Sponge Spongia officinalis” (J Nat Prod, 2019).

Legend:
RAW264.7 = assay: Anti-inflammatory activity in mouse RAW264.7 cells assessed as inhibition of LPS-induced NO production pre-incubated for 2 hrs before LPS stimulation for 24 hrs by nitrate/nitrite assay; assay type: functional, cell-based
How it was run: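 LPS-stimulated RAW264.7 macrophages were used following an earlier published protocol. Compounds from 30 mM DMSO stocks were diluted at room temperature to final test concentrations of 1−60 μM. NG-methyl-L-arginine acetate salt in DMSO served as the positive control. Inhibition of nitric oxide production was expressed as IC50.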

[1] = Cytotoxicity against mouse RAW264.7 cells assessed as reduction in cell viability incubated for 24 hrs by MTT assay; assay type: cell-based

IC50 (RAW264.7) [µM] | Structure (SMILES) | CC50 at 24 h [1] [µM]
12 | CCO[C@H]1OC(=O)C2=C1[C@]1(CO)CC[C@@H]3[C@](C)(CC(=O)[C@H](O)[C@]3(C)CO)[C@H]1CC2 | > 60
22 | CO[C@@H]1O[C@H](OC)C2=C1CC[C@H]1[C@@]2(CO)CC[C@@H]2[C@]1(C)CC(=O)[C@H](O)[C@]2(C)CO | > 60
12 | CC(=O)OC[C@@]12CC[C@@H]3[C@](C)(CC(=O)[C@@H](O)[C@]3(C)CO)[C@H]1CCc1cocc12 | > 60
> 60 | C[C@]12C[C@@H](O)C(=O)[C@](C)(CO)[C@@H]1CC[C@@]1(CO)c3cocc3CC[C@@H]12 | > 60
17 | CNC(=N)NCCC[C@H](N)C(=O)O [TILARGININE ACETATE] | 
15 | CC(=O)OC[C@@]12CC[C@@H]3[C@](C)(CC(=O)[C@H](O)[C@]3(C)CO)[C@H]1CCc1cocc12 | > 60
32 | C[C@]12[C@@H](O)[C@]3(O)C(=O)OC[C@]3(C)[C@@H]1CC[C@@]1(CO)c3cocc3CC[C@@H]12 | > 60
20 | C[C@]12CC(=O)[C@H](O)[C@](C)(CO)[C@@H]1CC[C@@]1(CO)c3cocc3CC[C@@H]12 | > 60
